DTT redox prof – compounds producing H2O2 with reducing agent – biochemical, NIH compound library profiling, artefact control for MLSCN library redox annotation, primary screen | 200,000 tested, 0.03% active | DTT-dependent redox cycling H2O2, phenol red/HRP absorbance; 100% = 100 µM peroxide control, 0% = buffer | AID 878 | activation, % at 10 µM;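 active means activation of at least 50% relative to the plate's high and low controls in the primary single-dose screen; inactive means activation below 50%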;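 further: compound incubated with DTT at 0.8 mM final as the reducing agent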
ROMK mod – modulates human ROMK potassium channel activity | P48048 | Tet-inducible ROMK, thallium flux fluorescence; actives lie on both sides | B-score at 10 µM | 130,000 tested, 2% active | AID 1918;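 active means signal ratio slope over the read window, or its plate-corrected B-score, at least 3 SD from the plate mean, either direction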;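 further: B-score of the F/F0 ratio slope over 7 to 12 s after thallium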
Target sequence (P48048 whole entry, looked up): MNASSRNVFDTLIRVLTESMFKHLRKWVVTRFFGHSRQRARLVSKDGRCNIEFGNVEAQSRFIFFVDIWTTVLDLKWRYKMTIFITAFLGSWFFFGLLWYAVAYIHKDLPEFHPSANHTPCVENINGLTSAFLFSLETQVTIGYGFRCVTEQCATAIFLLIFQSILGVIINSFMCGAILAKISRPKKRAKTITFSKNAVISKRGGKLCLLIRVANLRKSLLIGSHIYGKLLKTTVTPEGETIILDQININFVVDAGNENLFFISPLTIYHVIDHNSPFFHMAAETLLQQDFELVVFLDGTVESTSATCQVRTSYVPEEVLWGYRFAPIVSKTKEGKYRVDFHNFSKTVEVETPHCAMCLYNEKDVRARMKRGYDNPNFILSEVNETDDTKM
Autophagy mod – autophagy modulation, high-content screen; 190,000 tested, 0.98% active; AID 463193; MEF GFP-LC3 puncta imaging; test concentration mostly 10 µM; calls only at 10 µM (by protocol);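 active means percentage of spot-positive cells more than 3 SD above its plate mean, without a fluorescence outlier flag or 80% toxicity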;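 further: spot-positive cell cutoff set from DMSO-treated cells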
KCC2 mod – modulators of human KCC2 chloride dependent transport; Q9H2X9; KCC2 cells, thallium flux FluoZin-2 fluorescence; B-score of Tl+ flux slope (higher = more flux/activation; lower = inhibition) at 10 µM; 190,000 tested, 2.2% active; AID 1456;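 active means thallium flux slope and its plate-corrected score both differing from the plate sample mean at a set confidence after two filtering rounds, in either direction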;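 further: slope of fluorescence scaled to starting intensity during 10 to 20 s after thallium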
Dynein transport – dynein cargo transport inhibition | 3617.4 mouse cells, GR-EGFP nuclear translocation imaging; test concentration mostly 20 µM; stimulated with dexamethasone, 1 µM; active compounds read low | z-score, hits read low | 220,000 tested, 0.47% active | AID 1381;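 active means plate z-score of nuclear minus cytoplasmic receptor signal below a set negative limit, without overly bright fluorescence or cell loss, cut at about -3.5 in these data, passing the limit was not always enough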;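 further: z-score of nuclear minus cytoplasmic ring GR-EGFP intensity difference per well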
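Buffer or medium – tet-free medium with charcoal-stripped serum · Signal – automated 10x imaging of fixed Hoechst-stained cells · Also added – dexamethasone agonist, 1.0 µM final, for 30 min · Incubation – induction 48 h, compound 1 h, agonist 30 min · Read-out – GR-EGFP nuclear translocation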
* = called active by the depositor. Hits are enriched below; roughly 4.1% of the tested compounds scored in any of these assays.

Screening O=C(NC(=S)Nc1ccc(Cl)cn1)c1cccs1 returned DTT redox prof 0, Autophagy mod inactive, KCC2 mod 21* and Dynein transport -0.4.
For COC(CNC(=O)c1cccnc1)OC the results were DTT redox prof 0, ROMK mod -0.54, Autophagy mod inactive and Dynein transport 0.43.
Screening Cc1cc(C)cc(C(=O)N2CCN(c3ccccn3)CC2)c1 returned DTT redox prof -1, ROMK mod 0.67, Autophagy mod inactive, KCC2 mod 0.014 and Dynein transport 0.64.
For Cc1ccccc1Cc1c(C)nc2c(C(=O)NCc3ccc4c(c3)OCO4)cnn2c1C the results were DTT redox prof 3, Autophagy mod inactive, KCC2 mod -0.072 and Dynein transport -0.5.
CC12CCC(C(=O)N(CSC(=S)N/N=C\c3ccccc3O)C1=O)C2(C)C (stereo unspecified) was read as DTT redox prof 1, ROMK mod -0.19, Autophagy mod inactive, KCC2 mod 13* and Dynein transport -0.49.
CCCCn1c(SCC(=O)NCc2ccco2)nc2ccccc2c1=O was read as DTT redox prof 3, ROMK mod -1.2, Autophagy mod inactive, KCC2 mod 9.1* and Dynein transport 0.22.
`CCN(Cc1cc2cc(C)ccc2[nH]c1=O)C(=O)c1cccc([N+](=O)[O-])c1` gave KCC2 mod 0.044 and Dynein transport -0.13.
For Cc1ccc(S(=O)(=O)NCC(c2ccco2)N2CCOCC2)cc1 (stereo unspecified) the results were DTT redox prof -1, ROMK mod 0.28, Autophagy mod inactive, KCC2 mod -0.023 and Dynein transport 0.99.
For Cn1cc(Br)c(C(=O)NC(=S)Nc2ccc(S(N)(=O)=O)cc2)n1 the results were DTT redox prof -1, ROMK mod -0.2, Autophagy mod active, KCC2 mod 1.3 and Dynein transport 2.8.
Screening CC(C)N=C1NN=C(c2ccc(Cl)c(Cl)c2)CS1 returned DTT redox prof -1, ROMK mod 0.34, Autophagy mod inactive, KCC2 mod 2.4 and Dynein transport -0.58.
O=C(NCC1CCCN(Cc2ccccc2F)C1)c1cccc(C(F)(F)F)c1 (stereo unspecified) was read as DTT redox prof -2, ROMK mod 0.033, Autophagy mod inactive, KCC2 mod -0.14 and Dynein transport 1.4.
`CCN(CC)S(=O)(=O)c1ccc2c3c(cccc13)C(=O)N2` gave DTT redox prof 0, Autophagy mod active, KCC2 mod 0.13 and Dynein transport -0.77.
Screening CN(CCc1cn[nH]c1)Cc1nc(Cc2ccccc2)no1 returned DTT redox prof -1, ROMK mod 0.028, Autophagy mod inactive, KCC2 mod 0.59 and Dynein transport 1.1.
Screening O=C(CC1(O)C(=O)N(CCc2ccccc2)c2ccccc21)c1ccccn1 (stereo unspecified) returned DTT redox prof -1, Autophagy mod inactive, KCC2 mod -0.25 and Dynein transport -0.48.
Screening Cc1cccc(-n2c(N)c(-c3nc4ccccc4n3C)c3nc4ccccc4nc32)c1 returned DTT redox prof 0, Autophagy mod active, KCC2 mod 0.16 and Dynein transport 0.17.
Screening CC(=O)Nc1cccc(C(=O)N/N=C/c2ccccc2F)c1 returned DTT redox prof 0, ROMK mod 0.32, Autophagy mod inactive, KCC2 mod 0.026 and Dynein transport 1.3.
`O=C(NCc1cccnc1)C(=O)NCC1OCCN1S(=O)(=O)c1ccc(F)cc1` (stereo unspecified) gave DTT redox prof 0, ROMK mod 0.026, Autophagy mod inactive, KCC2 mod 0.66 and Dynein transport 2.6.
For COc1ccc(NC(=O)c2ccc(COc3ccccc3Br)o2)cc1OC the results were DTT redox prof -1, Autophagy mod inactive, KCC2 mod -6* and Dynein transport 3.6.
COc1cc2[nH]c3c(N4CCN(c5ccccn5)CC4)ncnc3c2cc1OC was read as DTT redox prof -4, ROMK mod 0.28, Autophagy mod active and Dynein transport -0.75.
For COc1ccc(-c2nnc3ccc(SCC(=O)Nc4nc5ccccc5s4)nn23)cc1OC the results were DTT redox prof 0, Autophagy mod inactive, KCC2 mod -0.78 and Dynein transport -0.18.
CCN(CC)c1ccc(C(=O)NC(=S)N2CCN(Cc3ccc4c(c3)OCO4)CC2)cc1 was read as DTT redox prof 0, ROMK mod -3.3*, Autophagy mod inactive, KCC2 mod 17* and Dynein transport 0.62.
Cc1cc(NC(=S)NC(=O)/C=C/c2ccc(S(=O)(=O)N3CCOCC3)cc2)ccc1Br was read as DTT redox prof 0, ROMK mod 0.019, Autophagy mod inactive, KCC2 mod 1.2 and Dynein transport -1.3.
Cc1ccc(CNc2ccc3c(c2)OCO3)cc1 was read as DTT redox prof 1, Autophagy mod active, KCC2 mod 0.43 and Dynein transport 2.7.
COc1ccc2c(C=O)cn(C)c2c1 was read as DTT redox prof 0, ROMK mod 0.34, Autophagy mod active, KCC2 mod 0.52 and Dynein transport 0.089.
`COc1ccc2cc(C(=O)C3CCCN(C(=O)c4cc5nc(C)cc(C)n5n4)C3)ccc2c1` (stereo unspecified) gave DTT redox prof -2, ROMK mod 0.092, Autophagy mod inactive, KCC2 mod 0.19 and Dynein transport -0.88.
`COc1ccc(N2C(=O)CC(NCc3ccc(F)cc3)C2=O)cc1` (stereo unspecified) gave DTT redox prof -1, Autophagy mod active, KCC2 mod -0.5 and Dynein transport -0.44.
For Cc1cccc(NC(=S)NC(=O)c2cc(-c3ccccc3)nc3ccccc23)c1 the results were DTT redox prof -7, Autophagy mod inactive, KCC2 mod 8.5* and Dynein transport 0.44.
For COc1ccc(N2CCN(C(=O)c3cc4c(-c5cccc(OC)c5)nn(C)c4s3)CC2)cc1 the results were DTT redox prof -3, Autophagy mod active, KCC2 mod -0.38 and Dynein transport 0.12.
For CCOCCc1c(O)nc(SCC)[nH]c1=O the results were ROMK mod -0.45, KCC2 mod -0.032 and Dynein transport -1.5.
Fc1ccc(Nc2ccc3ccccc3n2)c(F)c1 was read as DTT redox prof -1, ROMK mod -1.2, Autophagy mod inactive, KCC2 mod 0.026 and Dynein transport 0.43.
For CCCc1nn(C)c(C(=O)Nc2ccccc2)c1Cl the results were DTT redox prof 0, Autophagy mod inactive, KCC2 mod 0.51 and Dynein transport 0.4.
`COCCOC(=O)/C=C1/NC(=O)CS1` gave DTT redox prof 2, ROMK mod -0.34, Autophagy mod inactive, KCC2 mod -0.24 and Dynein transport 0.72.
`CN(C)c1ccc(/C=N\NC(=S)SCN2C(=O)C3CCC(C)(C2=O)C3(C)C)cc1` (stereo unspecified) gave DTT redox prof 1, ROMK mod -0.48, Autophagy mod inactive, KCC2 mod 6.4* and Dynein transport -0.81.
Screening COc1ccc(/C=N/Nc2cc(N3CCCC3)nc(N3CCCC3)n2)cc1 returned DTT redox prof 0, ROMK mod -0.35, Autophagy mod active, KCC2 mod 0.024 and Dynein transport -0.7.

Screening data deposited in PubChem BioAssay by several laboratories.
